{"source": "ChEMBL document CHEMBL1649147", "about": "“Antistaphylococcal activity of dihydrophthalazine antifolates, a family of novel antibacterial drugs” (2009)", "key": {"[1]": {"system": "Staphylococcus epidermidis", "assay": "Antibacterial activity against methicillin-susceptible coagulase-negative Staphylococcus epidermidis 051 after 50 passages by agar dilution method", "format": "functional", "in_short": "(§1)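 Daily serial passage for up to 50 days at 35°C for 24 h in 1 ml MHB. Each transfer used 10 µl from the tube nearest the MIC (1–2 dilutions below) with the same turbidity as the drug-free control. MICs were measured by agar dilution, with changes given as log2 steps.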"}, "[2]": {"system": "Staphylococcus epidermidis", "assay": "Antibacterial activity against methicillin-susceptible coagulase-negative Staphylococcus epidermidis 057 after 10 passages by agar dilution method", "format": "functional", "in_short": "(§2)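 Daily serial passage for up to 50 days at 35°C for 24 h in 1 ml MHB. […] Each transfer used 10 µl from the tube nearest the MIC (1–2 dilutions below) with the same turbidity as the drug-free control. […] MICs were measured by agar dilution, with changes given as log2 steps.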"}, "[3]": {"system": "Staphylococcus epidermidis", "assay": "Antibacterial activity against methicillin-resistant coagulase-negative Staphylococcus epidermidis 197 after 50 passages by agar dilution method", "format": "functional", "in_short": "as §1"}, "[4]": {"system": "Staphylococcus epidermidis", "assay": "Antibacterial activity against methicillin-resistant, Linezolid non-susceptible coagulase-negative Staphylococcus epidermidis 345 after 50 passages by agar dilution method", "format": "functional", "in_short": "as §1"}, "[5]": {"system": "Staphylococcus aureus", "assay": "Antibacterial activity against methicillin-susceptible Staphylococcus aureus by agar dilution method", "format": "functional", "in_short": "(§3)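 Agar dilution on Mueller-Hinton agar per CLSI guidelines. S. aureus ATCC 29213 and E. faecalis ATCC 29212 were run with each set, and test MICs were accepted only when the control strains fell within acceptable ranges.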"}, "[6]": {"system": "Staphylococcus aureus", "assay": "Antibacterial activity against Tmp-susceptible Staphylococcus aureus by agar dilution method", "format": "functional", "in_short": "(§4)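 MICs by agar dilution on Mueller-Hinton agar following CLSI guidelines. S. aureus ATCC 29213 and E. faecalis ATCC 29212 were run as quality controls with each set, and test-strain MICs were kept only if control MICs fell within acceptable ranges.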"}, "[7]": {"system": "Staphylococcus aureus", "assay": "Antibacterial activity against Tmp-susceptible coagulase-negative Staphylococcus aureus by agar dilution method", "format": "functional", "in_short": "as §4"}, "[8]": {"system": "Staphylococcus aureus", "assay": "Antibacterial activity against methicillin-susceptible Staphylococcus aureus ATCC 29213 by broth macrodilution method", "format": "functional", "conditions": "ATCC29213"}, "[9]": {"system": "Staphylococcus aureus", "assay": "Antibacterial activity against methicillin-susceptible Staphylococcus aureus 505 by broth macrodilution method", "format": "functional"}, "[10]": {"system": "Staphylococcus aureus", "assay": "Antibacterial activity against methicillin-resistant Staphylococcus aureus ATCC 43300 by broth macrodilution method", "format": "functional", "conditions": "ATCC43300"}, "[11]": {"system": "Staphylococcus aureus", "assay": "Antibacterial activity against methicillin-resistant Staphylococcus aureus 145 by broth macrodilution method", "format": "functional"}, "[12]": {"system": "Staphylococcus aureus", "assay": "Antibacterial activity against methicillin-resistant Staphylococcus aureus 507 by broth macrodilution method", "format": "functional"}, "[13]": {"system": "Staphylococcus aureus", "assay": "Antibacterial activity against vancomycin-resistant Staphylococcus aureus VRS1 by broth macrodilution method", "format": "functional", "in_short": "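Michigan VRSA strain, one of 12 staphylococci later used in time-kill studies. MIC was determined by broth macrodilution and reported in μg/ml.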"}, "[14]": {"system": "Staphylococcus epidermidis", "assay": "Antibacterial activity against methicillin-susceptible coagulase-negative Staphylococcus epidermidis 051 by broth macrodilution method", "format": "functional"}, "[15]": {"system": "Staphylococcus epidermidis", "assay": "Antibacterial activity against methicillin-susceptible coagulase-negative Staphylococcus epidermidis 057 by broth macrodilution method", "format": "functional"}, "[16]": {"system": "Staphylococcus epidermidis", "assay": "Antibacterial activity against methicillin-resistant coagulase-negative Staphylococcus epidermidis 074 by broth macrodilution method", "format": "functional"}, "[17]": {"system": "Staphylococcus epidermidis", "assay": "Antibacterial activity against methicillin-resistant coagulase-negative Staphylococcus epidermidis 197 by broth macrodilution method", "format": "functional"}, "[18]": {"system": "Staphylococcus epidermidis", "assay": "Antibacterial activity against methicillin-resistant coagulase-negative Staphylococcus epidermidis 225 by broth macrodilution method", "format": "functional"}, "[19]": {"system": "Staphylococcus epidermidis", "assay": "Antibacterial activity against methicillin-resistant coagulase-negative Staphylococcus epidermidis 345 by broth macrodilution method", "format": "functional"}, "[20]": {"system": "Staphylococcus aureus", "assay": "Antibacterial activity against methicillin-susceptible Staphylococcus aureus ATCC 29213 after 50 passages by agar dilution method", "format": "functional", "conditions": "ATCC29213", "in_short": "as §2"}, "[21]": {"system": "Staphylococcus aureus", "assay": "Antibacterial activity against methicillin-susceptible, vancomycin-intermediate Staphylococcus aureus 505 by broth macrodilution method", "format": "functional"}, "[22]": {"system": "Staphylococcus aureus", "assay": "Antibacterial activity against methicillin-resistant and vancomycin-resistant Staphylococcus aureus VRS1 by agar dilution method", "format": "functional", "in_short": "as §3"}, "[23]": {"system": "Staphylococcus epidermidis", "assay": "Antibacterial activity against methicillin-resistant, Linezolid non-susceptible coagulase-negative Staphylococcus epidermidis 345 by agar dilution method", "format": "functional"}, "[24]": {"system": "Staphylococcus epidermidis", "assay": "Antibacterial activity against methicillin-resistant, vancomycin-intermediate coagulase-negative Staphylococcus epidermidis 225 by agar dilution method", "format": "functional", "in_short": "as §3"}, "[25]": {"system": "Staphylococcus aureus", "assay": "microbe, parasite or virus in culture", "conditions": "505"}, "[26]": {"system": "coagulase-negative staphylococci", "assay": "Antibacterial activity against Tmp-resistant coagulase-negative staphylococci by agar dilution method"}, "[27]": {"system": "coagulase-negative staphylococci", "assay": "Antibacterial activity against Tmp-susceptible coagulase-negative staphylococci by agar dilution method"}, "[28]": {"system": "coagulase-negative staphylococci", "assay": "Antibacterial activity against methicillin-resistant coagulase-negative staphylococci by agar dilution method"}, "[29]": {"system": "coagulase-negative staphylococci", "assay": "Antibacterial activity against methicillin-susceptible coagulase-negative staphylococci by agar dilution method"}}}
{"smiles": "CCC[C@@H]1C[C@@H](C(=O)N[C@@H]([C@H]2O[C@H](SC)[C@H](O)[C@@H](O)[C@H]2O)[C@H](C)Cl)N(C)C1", "note": "[CLINDAMYCIN]", "values": [{"measurement": "MIC", "setting": "[1]", "value": 4, "unit": "µg/mL"}, {"measurement": "MIC", "setting": "[2]", "value": "> 128", "unit": "µg/mL"}, {"measurement": "MIC", "setting": "[3]", "value": 2, "unit": "µg/mL"}, {"measurement": "MIC", "setting": "[4]", "value": 4, "unit": "µg/mL"}, {"measurement": "MIC50", "setting": "[5]", "value": 0.125, "unit": "µg/mL"}, {"measurement": "MIC90", "setting": "[5]", "value": "> 32", "unit": "µg/mL"}, {"measurement": "MIC50", "setting": "[6]", "value": "> 32", "unit": "µg/mL"}, {"measurement": "MIC90", "setting": "[6]", "value": "> 32", "unit": "µg/mL"}, {"measurement": "MIC", "setting": "[7]", "value": "≤ 0.06", "unit": "µg/mL"}, {"measurement": "MIC", "setting": "[8]", "value": 0.125, "unit": "µg/mL"}, {"measurement": "MIC", "setting": "[9]", "value": 0.125, "unit": "µg/mL"}, {"measurement": "MIC", "setting": "[10]", "value": "> 32", "unit": "µg/mL"}, {"measurement": "MIC", "setting": "[11]", "value": "> 32", "unit": "µg/mL"}, {"measurement": "MIC", "setting": "[12]", "value": 512, "unit": "µg/mL"}, {"measurement": "MIC", "setting": "[13]", "value": "> 512", "unit": "µg/mL"}, {"measurement": "MIC", "setting": "[14]", "value": 0.125, "unit": "µg/mL"}, {"measurement": "MIC", "setting": "[15]", "value": 0.125, "unit": "µg/mL"}, {"measurement": "MIC", "setting": "[16]", "value": 0.25, "unit": "µg/mL"}, {"measurement": "MIC", "setting": "[17]", "value": 0.125, "unit": "µg/mL"}, {"measurement": "MIC", "setting": "[18]", "value": "> 128", "unit": "µg/mL"}, {"measurement": "MIC", "setting": "[19]", "value": 1, "unit": "µg/mL"}, {"measurement": "MIC", "setting": "[20]", "value": 32, "unit": "µg/mL"}, {"measurement": "MIC", "setting": "[21]", "value": 0.125, "unit": "µg/mL"}, {"measurement": "MIC", "setting": "[22]", "value": "> 32", "unit": "µg/mL"}, {"measurement": "MIC", "setting": "[23]", "value": 2, "unit": "µg/mL"}, {"measurement": "MIC", "setting": "[24]", "value": "> 32", "unit": "µg/mL"}, {"measurement": "MIC", "setting": "[25]", "value": "> 128", "unit": "µg/mL"}, {"measurement": "MIC50", "setting": "[26]", "value": 2, "unit": "µg/mL"}, {"measurement": "MIC50", "setting": "[27]", "value": 0.125, "unit": "µg/mL"}, {"measurement": "MIC90", "setting": "[27]", "value": "> 32", "unit": "µg/mL"}, {"measurement": "MIC50", "setting": "[28]", "value": 0.25, "unit": "µg/mL"}, {"measurement": "MIC", "setting": "[29]", "value": 0.125, "unit": "µg/mL"}, {"measurement": "MIC90", "setting": "[29]", "value": 0.125, "unit": "µg/mL"}]}
